# Results taken from ChEMBL document CHEMBL3779810, “Potent, Selective, and Orally Bioavailable Inhibitors of VPS34 Provide Chemical Tools to Modulate Autophagy in Vivo” (ACS Med Chem Lett, 2016).
# How the values were obtained:
# [1] = target: T1, Phosphatidylinositol 3-kinase catalytic subunit type 3 (Homo sapiens, UniProt Q8NEB9); assay: Inhibition of VPS34 in human U2OS cells incubated for 2 hrs by GFP-FYVE reporter gene assay; assay type: cell-based
# [2] = target: T2, Phosphatidylinositol 4,5-bisphosphate 3-kinase catalytic subunit delta isoform (Homo sapiens, UniProt O00329); assay: Inhibition of PI3Kdelta (unknown origin)
# T2 sequence (O00329 whole entry): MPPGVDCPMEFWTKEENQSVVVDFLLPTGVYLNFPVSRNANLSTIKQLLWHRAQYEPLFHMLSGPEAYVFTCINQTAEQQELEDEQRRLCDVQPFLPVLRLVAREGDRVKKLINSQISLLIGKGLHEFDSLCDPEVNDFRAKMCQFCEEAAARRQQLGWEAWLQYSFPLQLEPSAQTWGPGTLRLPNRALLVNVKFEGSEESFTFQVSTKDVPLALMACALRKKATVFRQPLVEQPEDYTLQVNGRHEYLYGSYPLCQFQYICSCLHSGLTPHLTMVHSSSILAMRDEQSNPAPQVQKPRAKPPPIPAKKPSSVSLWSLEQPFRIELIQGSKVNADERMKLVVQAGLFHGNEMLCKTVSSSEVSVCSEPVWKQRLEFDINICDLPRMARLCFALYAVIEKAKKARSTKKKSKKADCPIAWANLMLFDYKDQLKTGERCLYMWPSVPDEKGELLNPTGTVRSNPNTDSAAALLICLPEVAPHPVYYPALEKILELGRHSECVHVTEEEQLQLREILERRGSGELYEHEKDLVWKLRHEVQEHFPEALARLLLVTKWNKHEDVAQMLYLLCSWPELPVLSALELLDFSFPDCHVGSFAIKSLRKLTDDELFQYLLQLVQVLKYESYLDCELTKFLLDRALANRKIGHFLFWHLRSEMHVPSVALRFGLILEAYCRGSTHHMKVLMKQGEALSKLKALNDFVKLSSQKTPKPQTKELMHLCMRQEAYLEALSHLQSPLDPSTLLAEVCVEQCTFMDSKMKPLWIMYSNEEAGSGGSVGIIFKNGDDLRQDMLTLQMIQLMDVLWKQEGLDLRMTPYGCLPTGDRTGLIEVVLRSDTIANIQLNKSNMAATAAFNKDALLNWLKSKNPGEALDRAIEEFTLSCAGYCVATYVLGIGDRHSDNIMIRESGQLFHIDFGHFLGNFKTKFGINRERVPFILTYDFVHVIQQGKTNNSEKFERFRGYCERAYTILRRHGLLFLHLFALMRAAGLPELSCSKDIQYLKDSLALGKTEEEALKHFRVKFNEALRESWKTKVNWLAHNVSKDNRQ
# [3] = Intrinsic clearance in mouse liver microsomes by LC-MS/MS analysis; assay type: ADME; conditions: read-out: CLH
# [4] = target: T1, Phosphatidylinositol 3-kinase catalytic subunit type 3; assay: Inhibition of recombinant human VPS34 using L-alpha-phosphatidylinositol as substrate incubated for 10 mins by luminescence based ATP detection assay
# Procedure, shortened: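 VPS34 biochemical IC50 was measured with a luminescence-based ATP detection read-out.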
# T1 sequence (Q8NEB9 whole entry, canonical isoform): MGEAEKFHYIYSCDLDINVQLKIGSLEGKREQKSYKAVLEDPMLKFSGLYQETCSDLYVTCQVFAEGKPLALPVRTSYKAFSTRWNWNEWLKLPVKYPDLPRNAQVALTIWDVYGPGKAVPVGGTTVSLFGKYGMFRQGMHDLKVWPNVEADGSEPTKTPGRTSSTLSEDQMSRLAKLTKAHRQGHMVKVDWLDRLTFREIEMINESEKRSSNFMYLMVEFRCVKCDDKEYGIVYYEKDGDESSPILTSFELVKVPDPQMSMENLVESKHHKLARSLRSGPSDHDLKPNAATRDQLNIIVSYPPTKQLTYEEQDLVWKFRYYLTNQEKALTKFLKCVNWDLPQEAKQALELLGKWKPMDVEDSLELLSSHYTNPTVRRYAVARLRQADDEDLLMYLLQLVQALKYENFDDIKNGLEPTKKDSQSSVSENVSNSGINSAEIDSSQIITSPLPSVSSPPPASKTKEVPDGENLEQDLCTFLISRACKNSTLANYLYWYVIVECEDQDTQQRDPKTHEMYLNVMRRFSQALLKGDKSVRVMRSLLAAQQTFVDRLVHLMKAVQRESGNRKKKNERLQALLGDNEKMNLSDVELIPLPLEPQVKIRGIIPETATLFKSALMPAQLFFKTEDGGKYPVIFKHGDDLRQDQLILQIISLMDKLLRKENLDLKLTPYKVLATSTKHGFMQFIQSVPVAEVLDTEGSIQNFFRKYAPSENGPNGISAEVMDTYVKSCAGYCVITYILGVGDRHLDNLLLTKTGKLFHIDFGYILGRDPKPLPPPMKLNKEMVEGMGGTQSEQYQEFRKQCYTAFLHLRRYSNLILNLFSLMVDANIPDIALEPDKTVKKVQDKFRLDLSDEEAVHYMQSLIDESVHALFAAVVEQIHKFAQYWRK
Structure (SMILES),IC50 [1],IC50 [2],CLint scaled [3],IC50 [4]
c1cc(Nc2nccc(-c3cncnc3CC3CC3)n2)ccn1,0.33 µM,> 9.1 µM,4.19 L/h/kg,0.21 µM
c1cc(Nc2nccc(-c3cnc(NC4CCOCC4)nc3CC3CC3)n2)ccn1,0.27 µM,4.2 µM,3.95 L/h/kg,0.24 µM
c1ccc(CNc2ncc(-c3ccnc(Nc4ccncc4)n3)c(CC3CC3)n2)cc1,–,3.7 µM,4.49 L/h/kg,–
COc1ncc(-c2ccnc(Nc3ccncc3)n2)c(CC2CC2)n1,–,8.5 µM,5.08 L/h/kg,–
CC(C)(C)Nc1ncc(-c2ccnc(Nc3ccncc3)n2)c(CC2CC2)n1,–,0.74 µM,5.13 L/h/kg,–
CNc1ncc(-c2ccnc(Nc3cnc4ccccc4c3)n2)c(CC2CC2)n1,–,–,–,0.13 µM
CC(C)(C)CNc1ncc(-c2ccnc(Nc3ccncc3)n2)c(CC2CC2)n1,–,0.5 µM,4.02 L/h/kg,–
CNc1ncc(-c2ccnc(N[C@H]3CC[C@H](N)CC3)n2)c(CC2CC2)n1,–,–,–,0.41 µM
